# High-throughput results from PubChem.
# ERAP1 HTS inh: ERAP1 (human) enzyme inhibition; Q9NZ08; recombinant ERAP1, Leu-AMC fluorescence, 60 min; inhibition, % at 10.7 µM; hit rate 0.15% among 340,000; AID 652197;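 active means mean replicate inhibition of at least 30%, or all replicates individually reaching that 30% level; inactive means mean below 30% and not every replicate reaching it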;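 further: 0% = neutral control wells and 100% = L-leucinethiol positive control wells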
# E-selectin induc: E-selectin induction on HUVECs; P16581; HUVEC E-selectin immunofluorescence imaging; normalized: neutral wells 0, TNF-alpha wells 100; activation, % at 7.58 µM; hit rate 0.37% among 260,000;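 active means mean E-selectin-positive cell signal at least 10% of the positive control, reached in at least 60% of replicates, without over 20% cell loss; inconclusive means no rule given, readout overlaps actives, possibly toxicity-flagged; inactive means the rest, including those meeting only one limit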
#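 Read-out: % PE-positive cells | Test system: HUVEC | Doses: One compound dose added by pin transfer | Buffer or medium: EGM-2 over gelatin coat | Signal: Immunofluorescence imaging | Benchmarks: TNF-alpha, DMSO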
# DENV2 CPE rescue: DENV2-induced cell death inhibition. DENV2-infected cells, cytopathic effect rescue, plate reader. AID 651640. CPE inhibition, % at 9.99 µM. hit rate 1.7% among 350,000; in the data active means CPE inhibition above about 20%, passing the limit was not always enough; inconclusive means no clear call, values can overlap the other calls; tested in BHK-21 cells;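 further: 0% = median of neutral control wells and 100% = median of positive control wells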
# PglD inh: PglD (C. jejuni) enzyme inhibition; purified PglD enzyme, DTNB colorimetric CoA detection; inhibition, % at 12.5 µM; hit rate 0.098% among 360,000; in the data active means inhibition above about 16%, passing the limit was not always enough; inconclusive means no clear call, values can overlap the other calls
# SIRT5 block: sirtuin-5 (human) deacylase inhibition | inhibition, % at 15 µM | Purified SirT5, succinyl-peptide AMC, trypsin-coupled fluorescence | AID 652115 | Q9NXA8 | hit rate 1.1% among 330,000; in the data active means inhibition above about 15%; inconclusive means no clear call, values can overlap the other calls
# * = called active by the depositor; ? = inconclusive; . = not tested or not shown. A selection: hits, their analogues and other compounds. The true share with any hit is near 2.5%.
SMILES,ERAP1 HTS inh,E-selectin induc,DENV2 CPE rescue,PglD inh,SIRT5 block
C[C@H]1CN([C@@H](C)CO)C(=O)c2cc(NS(=O)(=O)c3ccccc3)ccc2O[C@@H]1CN(C)Cc1ccc(C(=O)Nc2ccccc2N)cc1,-1,0,-12,-2,.
O=C(Cc1ccccc1)N1C[C@H]2[C@@H](c3ccccc31)[C@@H](CO)N2C(=O)C1CC1,4,0,25*,2,-1
COC(=O)C1=C(C)N(Cc2ccccc2C(F)(F)F)C(=NCc2ccc(OC)cc2)NC1c1ccccc1 (stereo unspecified),1,0,42*,.,-1
CCOC(=O)C1C(c2cccnc2)NC(=O)NC1(O)C(F)(F)F (stereo unspecified),-2,.,-1,.,-3
O=C(C[C@H]1CC[C@@H]2[C@H](COC[C@H](O)CN2Cc2cccc(C(F)(F)F)c2)O1)NCCc1ccccc1,2,0,15,4,-3
OC[C@@H]1[C@H](c2ccc(-c3ccc(F)cc3)cc2)[C@@H]2CN(Cc3ccncc3)CCCCN12,2,0,38*,1,3
COc1ccccc1C#Cc1ccc2c(c1)[C@@H]1[C@@H](CCN1C(=O)Cc1ccccc1)[C@H](CO)N2,1,-1,42*,.,8
CC1CCCCN1C(=O)CSc1nc2ccccc2n1CC(=O)N1CCc2ccccc21 (stereo unspecified),.,.,.,0,.
COc1ccc(-n2ccc(=O)c(C(=O)O)n2)cc1,-2,.,-4,-1,-1
C[C@H]1CN([C@@H](C)CO)C(=O)c2cc(NC(=O)CCN3CCOCC3)ccc2O[C@H]1CN(C)S(=O)(=O)c1cn(C)cn1,5,0,-1,0,15
Cc1ccc([C@@H]2CC=C(C(=O)O)[C@H](c3ccc(Br)cc3)N2S(=O)(=O)c2ccccc2C)cc1,.,-1,28*,-7,5
O=C(C[C@H]1C=C[C@H](NC(=O)CN2CCOCC2)[C@H](CO)O1)NCCc1ccccc1,2,0,0,0,17*
O=C(NC1CCCC1)N1CCCCN2[C@H](CO)[C@@H](c3ccc(/C=C/c4ccccc4)cc3)[C@@H]2C1,1,19,-25,-4,1
CC1=C(C#N)c2nc(N)c(C#N)c(C)c2/C1=C\c1ccc(-c2ccccc2C(=O)O)o1,16,.,-4,.,25*
COc1cccc(S(=O)(=O)N(C)C[C@H]2Oc3cc(C4=CCCC4)ccc3S(=O)(=O)N([C@H](C)CO)C[C@@H]2C)c1,-3,0,38*,-2,3
CC1(C)CC(=O)C2=C(C1)NC(=O)NC2c1ccc(Cl)cc1 (stereo unspecified),0,.,23*,-8,-3
Cc1ccc(SCc2c(C(=O)N/N=C/c3ccccc3)nnn2-c2nonc2N)cc1,4,0,-8,.,1
O=C(Cc1cccnc1)N1CC2(C1)[C@H](c1ccccc1)[C@@H](CO)N2C(=O)C1CC1,3,0,21*,.,0
CC1CN(C(=S)SCCN2Cc3ccccc3C2=O)CC(C)O1 (stereo unspecified),-2,.,-4,.,2
CCOC(=O)N/N=C/c1cc(C)n(-c2cccc3ccccc23)c1C,0,1,37*,7,-2
C[C@H]1CN([C@@H](C)CO)S(=O)(=O)c2ccc(C#Cc3ccncc3)cc2O[C@H]1CN(C)S(=O)(=O)c1ccc(F)cc1,1,.,-3,1,7
COc1ccc(C#Cc2cnc3c(c2)C(=O)N([C@@H](C)CO)C[C@H](C)[C@H](CN(C)CC2CCCC2)O3)cc1,2,2,37*,36,4
C[C@@H]1CN([C@H](C)CO)C(=O)c2cc(NC(=O)Nc3cccc4ccccc34)ccc2O[C@H]1CN(C)Cc1ccc(C(=O)Nc2ccccc2N)cc1,2,-3,8,4,.
O=C(NC(Cc1ccccc1)C(=O)NC1CC1)OCc1ccccc1 (stereo unspecified),3,-1,-2,6,-3
Cc1ccc(CSCCNC(=O)CN2C(=O)c3ccccc3S2(=O)=O)cc1,1,.,5,.,2
O=C(C[C@H]1CC[C@H]2[C@@H](COC[C@@H](O)CN2Cc2cccc(F)c2)O1)NCC1CCCCC1,2,0,-6,3,-5
